One block for each molecule: values may come before it.
What was measured:
[1] = Caco-2 membrane permeability studies; type: in vitro ADME; settings: for cellular permeability: Caco-2 cells; for efflux ratio: human, Caco-2
[2] = tested on: panel of kinases; assay: Kinase profiling; type: biochemical
[3] = Pharmacokinetic studies in mice; type: in vivo, mouse; settings: 24 h experiments (31: 8 h experiment); for Clobs: mice; for half-life: female, C57BL/6, mouse, plasma, T1/2, mice
[4] = tested on: MLL-AF9 transformed murine bone marrow cells; assay: MTT cell viability assay in MLL-AF9 transformed murine bone marrow cells; type: cell-based; settings: for SI, selectivity index: ratio of GI50 values measured in HM-2 cells (control cell line) and MLL-AF9 transformed cells; for GI50: read-out: GI50 MLL-AF9, MTT cell viability assay, 7 days of treatment
[5] = tested on: panel of GPCRs; assay: GPCR profiling
[6] = tested on: HL-60 cells; assay: MTT cell viability assay in HL-60 control cell line; type: cell-based, human; settings: up to 6 μM, 7 days
How it was run: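 MTT viability over 7 days at 37 °C. Cells were grown in RPMI-1640 with 10% FBS, penicillin/streptomycin and NEAA, then seeded at 2 × 10^5/mL (HL-60) or 1 × 10^5/mL (MV4;11, MOLM-13). They were treated with test compound or 0.25% DMSO. On day 4 the medium was changed, viable cells were reset to the starting density, and compound was resupplied. Absorbance was read at 570 nm in quadruplicate, with runs repeated 2–3 times; mean and SD are reported.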

[7] = tested on: Hoxa9/Meis1 (HM-2) transformed murine bone marrow cells; assay: MTT cell viability assay in Hoxa9/Meis1; type: cell-based; settings: up to 6 μM, 7 days
[8] = tested on: MV4;11 tumors; assay: MV4; type: in vivo, mouse; settings: 45 mg/kg, once daily via ip, 2 weeks
[9] = molecular target: T1, menin (Homo sapiens, UniProt O00255); assay: Isothermal titration calorimetry, binding to menin
T1 sequence (O00255 1-610): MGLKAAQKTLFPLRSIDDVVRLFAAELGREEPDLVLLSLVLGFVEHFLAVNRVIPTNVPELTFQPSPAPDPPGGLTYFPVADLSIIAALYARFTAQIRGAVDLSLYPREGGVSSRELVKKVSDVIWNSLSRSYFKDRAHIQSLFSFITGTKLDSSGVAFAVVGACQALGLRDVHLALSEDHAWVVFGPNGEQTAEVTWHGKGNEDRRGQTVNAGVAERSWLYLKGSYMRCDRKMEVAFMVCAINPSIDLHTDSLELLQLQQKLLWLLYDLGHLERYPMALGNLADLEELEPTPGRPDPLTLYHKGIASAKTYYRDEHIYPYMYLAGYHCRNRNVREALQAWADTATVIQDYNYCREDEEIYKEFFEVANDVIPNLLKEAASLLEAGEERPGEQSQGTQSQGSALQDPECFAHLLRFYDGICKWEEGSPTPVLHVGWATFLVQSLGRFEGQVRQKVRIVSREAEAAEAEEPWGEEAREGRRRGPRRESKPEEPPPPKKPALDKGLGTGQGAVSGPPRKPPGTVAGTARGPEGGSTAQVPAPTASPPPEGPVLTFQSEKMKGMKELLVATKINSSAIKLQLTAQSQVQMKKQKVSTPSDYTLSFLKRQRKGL

[10] = tested on: Hoxa9, Meis1 and Itgam expression in MLL-AF9 transformed BMCs; assay: qRT-PCR gene expression in MLL-AF9 transformed murine bone marrow cells; type: cell-based; settings: 6 days of treatment
How it was run: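 MLL-AF9-transformed murine bone marrow cells were treated for 6 days, and expression was then quantified by qRT-PCR. Itgam was normalised to 18S rRNA, and Hoxa9 and Meis1 to β-actin, each relative to DMSO-treated cells. Values are mean ± SD, n = 2.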

[11] = Phase II metabolism, detection of glucuronidation in blood plasma; type: in vivo, mouse; settings: blood plasma after iv administration, 15 mg/kg
How it was run: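 Test compound was given iv at 15 mg/kg to mice. Glucuronide was detected in blood plasma by LC–MS/MS in positive-ion MRM mode, following the same handling used for the pharmacokinetic study.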

SMILES: N#Cc1cc2cc(CN3CCC(Nc4ncnc5sc(CC(F)(F)F)cc45)CC3)ccc2n1CC(O)CO (racemic) [3-(RS)]
cellular permeability [1]: poor cellular permeability

SMILES: CO[C@@H](CO)Cn1c(C#N)cc2cc(CN3CCC(Nc4ncnc5sc(CC(F)(F)F)cc45)CC3)ccc21 [4-(R)]
efflux ratio [1]: > 20

SMILES: N#Cc1cc2cc(CN3CCC(Nc4ncnc5sc(CC(F)(F)F)cc45)CC3)ccc2[nH]1 [Compound 1, 5-((4-((6-(2,2,2-Trifluoroethyl)thieno[2,3-d]pyrimidin-4-yl)-amino)piperidin-1-yl)methyl)-1H-indole-2-carbonitrile]
off-target activity on a panel of kinases [2]: did not show substantial off-target activity | Clobs ([3]; iv, 15 mg/kg): 38.1 mL/min/kg | SI, selectivity index [4]: < 6 | off-target activity on a panel of GPCRs [5]: did not show substantial off-target activity

SMILES: Cc1c(CN2CCC(Nc3ncnc4sc(CC(F)(F)F)cc34)CC2)c(O)cc2[nH]c(C#N)cc12 [Compound 20, 6-Hydroxy-4-methyl-5-((4-((6-(2,2,2-trifluoroethyl)thieno-[2,3-d]pyrimidin-4-yl)amino)piperidin-1-yl)methyl)-1H-indole-2-carbonitrile]
cellular permeability [1]: relatively high to moderate cellular permeability | Clobs ([3]; iv, 15 mg/kg): 44.1 mL/min/kg | GI50 [4]: < 200 nM

SMILES: COc1cc2[nH]c(C#N)cc2c(C)c1CN1CCC(Nc2ncnc3sc(CC(F)(F)F)cc23)CC1 [Compound 21, 6-Methoxy-4-methyl-5-((4-((6-(2,2,2-trifluoroethyl)thieno-[2,3-d]pyrimidin-4-yl)amino)piperidin-1-yl)methyl)-1H-indole-2-carbonitrile]
cellular permeability [1]: relatively high to moderate cellular permeability | Clobs ([3]; iv, 15 mg/kg): 26.6 mL/min/kg | GI50 [4]: 100 nM

SMILES: Cc1c(CN2CCC(Nc3ncnc4sc(CC(F)(F)F)cc34)CC2)ccc2c1cc(C#N)n2CC(N)=O [Compound 25, 2-(2-Cyano-4-methyl-5-((4-((6-(2,2,2-trifluoroethyl)thieno-[2,3-d]pyrimidin-4-yl)amino)piperidin-1-yl)methyl)-1H-indol-1-yl)acetamide]
cellular permeability [1]: poor cellular permeability

Further lines, with some results ahead:

cellular permeability [1]: poor cellular permeability | efflux ratio [1]: > 90
SMILES: N#Cc1cc2cc(CN3CCC(Nc4ncnc5sc(CC(F)(F)F)cc45)CC3)ccc2n1CC(N)=O [Compound 7, 2-(2-Cyano-5-((4-((6-(2,2,2-trifluoroethyl)thieno[2,3-d]-pyrimidin-4-yl)amino)piperidin-1-yl)methyl)-1H-indol-1-yl)-acetamide]

ligand efficiency index (LE) [9]: 0.28 | half-life ([3]; iv, 15 mg/kg, iv, 15 mg/kg): ~1.6 h | half-life ([3]; po, 30 mg/kg, po, 30 mg/kg): 1.6 h | Clobs ([3]; iv, 15 mg/kg): 14.0 mL/min/kg | phase II metabolism [11]: undergoes glucuronidation
SMILES: N#Cc1cc2cc(CN3CCC(Nc4ncnc5sc(CC(F)(F)F)cc45)CC3)c(O)cc2n1Cc1cn[nH]c1 [Compound 27, 1-((1H-Pyrazol-4-yl)methyl)-6-hydroxy-5-((4-((6-(2,2,2-trifluoroethyl)thieno[2,3-d]pyrimidin-4-yl)amino)piperidin-1-yl)methyl)-1H-indole-2-carbonitrile]
effect on growth of control cell line HL-60 [6]: no effect | effect on growth of control cell line HM-2 [7]: no effect | reduction in the MV4;11 tumor volume [8]: about 80% | reduction of the body weight [8]: less than 10% | SI, selectivity index [4]: > 100 | expression level of Itgam (differentiation marker) [10]: marked increase

Clobs ([3]; iv, 15 mg/kg): 15.0 mL/min/kg
SMILES: COc1cc2c(cc(C#N)n2Cc2cn[nH]c2)c(C)c1CN1CCC(Nc2ncnc3sc(CC(F)(F)F)cc23)CC1 [Compound 31, 1-((1H-Pyrazol-4-yl)methyl)-6-methoxy-4-methyl-5-((4-((6-(2,2,2-trifluoroethyl)thieno[2,3-d]pyrimidin-4-yl)amino)-piperidin-1-yl)methyl)-1H-indole-2-carbonitrile]
GI50 [4]: < 200 nM
